Data published in ChEMBL document CHEMBL1128449, “Novel 4'-substituted and 4',4"-disubstituted 3 alpha-(diphenylmethoxy)tropane analogs as potent and selective dopamine uptake inhibitors” (J Med Chem, 1995).

Experiments:
[1] = target: T1, Sodium-dependent dopamine transporter (Rattus norvegicus, UniProt P23977); test: Inhibition of [3H]dopamine uptake in rat caudate putamen.; format: functional, tissue-based
[2] = target: Norepinephrine transporter (Rattus norvegicus) (UniProt Q9WTR4); test: Inhibition of [3H]desmethylimipramine binding at rat norepinephrine transporter; 10 uM
Norepinephrine transporter (Rattus norvegicus), sequence (Q9WTR4 as listed by the source): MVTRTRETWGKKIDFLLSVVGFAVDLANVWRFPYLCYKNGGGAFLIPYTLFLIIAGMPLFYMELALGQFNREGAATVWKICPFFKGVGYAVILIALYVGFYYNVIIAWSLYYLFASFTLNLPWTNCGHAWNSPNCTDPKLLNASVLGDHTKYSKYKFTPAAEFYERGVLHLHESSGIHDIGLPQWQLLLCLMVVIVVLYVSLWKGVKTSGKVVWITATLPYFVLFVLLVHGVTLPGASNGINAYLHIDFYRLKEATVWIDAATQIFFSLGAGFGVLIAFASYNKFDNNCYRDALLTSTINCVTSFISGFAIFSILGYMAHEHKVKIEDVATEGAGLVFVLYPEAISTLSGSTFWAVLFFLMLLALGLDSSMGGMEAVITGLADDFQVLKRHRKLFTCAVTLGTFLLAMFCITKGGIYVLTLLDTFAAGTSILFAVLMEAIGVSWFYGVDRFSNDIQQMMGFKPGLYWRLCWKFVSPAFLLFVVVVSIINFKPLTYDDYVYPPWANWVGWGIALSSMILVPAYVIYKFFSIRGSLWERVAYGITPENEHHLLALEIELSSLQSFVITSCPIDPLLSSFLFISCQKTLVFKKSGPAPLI
Summary of the method: (§1)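 Contract-lab radioligand displacement, percent inhibition at 10 μM test compound; 5HTT used [³H]citalopram at 0.7 nM final, NET used [³H]desmethylimipramine at 3.0 nM final.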

[3] = target: Sodium-dependent serotonin transporter (Rattus norvegicus) (UniProt P31652); test: Inhibition of [3H]citalopram binding at rat serotonin transporter; 10 uM; summary of the method: as §1
Sodium-dependent serotonin transporter (Rattus norvegicus), sequence (P31652 whole entry): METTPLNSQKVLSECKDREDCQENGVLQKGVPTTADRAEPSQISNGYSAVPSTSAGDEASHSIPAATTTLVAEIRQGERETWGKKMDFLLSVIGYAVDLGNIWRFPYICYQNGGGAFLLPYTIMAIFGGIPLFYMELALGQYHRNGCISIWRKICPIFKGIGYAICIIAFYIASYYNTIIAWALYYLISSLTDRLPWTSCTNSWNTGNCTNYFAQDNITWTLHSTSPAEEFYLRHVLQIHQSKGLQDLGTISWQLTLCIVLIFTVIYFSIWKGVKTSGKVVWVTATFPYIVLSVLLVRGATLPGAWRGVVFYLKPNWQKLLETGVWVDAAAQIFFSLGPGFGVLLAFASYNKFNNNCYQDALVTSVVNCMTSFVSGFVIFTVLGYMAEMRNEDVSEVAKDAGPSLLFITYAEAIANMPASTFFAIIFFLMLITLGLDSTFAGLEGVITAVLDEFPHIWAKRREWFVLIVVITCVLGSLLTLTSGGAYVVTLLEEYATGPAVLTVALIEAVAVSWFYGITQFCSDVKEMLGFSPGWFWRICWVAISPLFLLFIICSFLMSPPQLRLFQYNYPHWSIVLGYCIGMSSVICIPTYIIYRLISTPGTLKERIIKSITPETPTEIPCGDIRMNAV

[4] = target: T1, Sodium-dependent dopamine transporter; test: Affinity for rat dopamine transporter using [3H]WIN-35428 displacement.
Summary of the method: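 Rat caudate putamen (male Sprague–Dawley, 200–250 g) homogenised in ice-cold modified Krebs-HEPES, pH 7.4, washed and used fresh (0.5% w/v). Filtration, scintillation counting. Ki from nonlinear least-squares fitting of three independent experiments, F test model selection.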

[5] = target: T2, Muscarinic acetylcholine receptor M2 (Rattus norvegicus, UniProt P10980); test: Affinity for rat M2 acetylcholine receptor using [3H]-AF DX 384 displacement.
T2 sequence (P10980 whole entry): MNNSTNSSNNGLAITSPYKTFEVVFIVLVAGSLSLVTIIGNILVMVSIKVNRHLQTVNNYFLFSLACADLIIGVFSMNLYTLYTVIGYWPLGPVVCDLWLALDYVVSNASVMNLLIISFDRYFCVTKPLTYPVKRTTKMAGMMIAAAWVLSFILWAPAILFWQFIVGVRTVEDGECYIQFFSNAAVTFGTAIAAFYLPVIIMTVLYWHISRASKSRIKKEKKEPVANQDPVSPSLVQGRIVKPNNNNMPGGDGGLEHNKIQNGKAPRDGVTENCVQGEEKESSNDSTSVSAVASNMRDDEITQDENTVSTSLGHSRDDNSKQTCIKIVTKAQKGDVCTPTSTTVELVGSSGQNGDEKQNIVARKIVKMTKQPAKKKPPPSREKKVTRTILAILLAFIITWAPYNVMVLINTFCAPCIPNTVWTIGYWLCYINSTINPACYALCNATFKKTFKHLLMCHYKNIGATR

[6] = target: T3, Muscarinic acetylcholine receptor M1 (Rattus norvegicus, UniProt P08482); test: Affinity for rat M1 acetylcholine receptor using [3H]pirenzepine displacement.
T3 sequence (P08482 whole entry): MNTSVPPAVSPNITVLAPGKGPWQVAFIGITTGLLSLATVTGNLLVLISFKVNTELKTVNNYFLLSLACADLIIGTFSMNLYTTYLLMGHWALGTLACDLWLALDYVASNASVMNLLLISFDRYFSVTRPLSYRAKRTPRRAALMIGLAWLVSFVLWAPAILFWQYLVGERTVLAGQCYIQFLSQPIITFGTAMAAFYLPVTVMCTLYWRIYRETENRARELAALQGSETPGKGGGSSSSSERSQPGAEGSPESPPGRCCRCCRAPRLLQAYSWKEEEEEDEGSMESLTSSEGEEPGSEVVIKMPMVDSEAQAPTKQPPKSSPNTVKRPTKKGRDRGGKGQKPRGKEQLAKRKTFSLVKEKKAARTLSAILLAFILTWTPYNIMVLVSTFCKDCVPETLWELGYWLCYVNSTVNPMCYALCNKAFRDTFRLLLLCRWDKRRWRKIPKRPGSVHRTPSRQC

T1 sequence (P23977 whole entry): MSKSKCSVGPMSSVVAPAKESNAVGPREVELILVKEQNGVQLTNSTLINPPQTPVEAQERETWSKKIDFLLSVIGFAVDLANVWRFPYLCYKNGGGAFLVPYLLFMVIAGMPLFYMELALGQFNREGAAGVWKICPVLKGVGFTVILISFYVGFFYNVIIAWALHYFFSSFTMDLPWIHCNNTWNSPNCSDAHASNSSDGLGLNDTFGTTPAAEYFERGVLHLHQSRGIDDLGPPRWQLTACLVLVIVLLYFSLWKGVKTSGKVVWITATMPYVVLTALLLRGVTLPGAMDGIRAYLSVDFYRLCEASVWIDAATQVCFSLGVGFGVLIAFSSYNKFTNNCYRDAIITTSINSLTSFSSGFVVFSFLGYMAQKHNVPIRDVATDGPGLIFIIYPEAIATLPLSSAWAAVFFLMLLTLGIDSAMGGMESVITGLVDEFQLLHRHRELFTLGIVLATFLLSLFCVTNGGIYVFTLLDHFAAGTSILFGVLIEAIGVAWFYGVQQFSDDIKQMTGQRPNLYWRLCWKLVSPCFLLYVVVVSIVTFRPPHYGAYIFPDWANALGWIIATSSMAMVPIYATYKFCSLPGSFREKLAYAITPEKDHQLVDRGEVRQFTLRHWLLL

| SMILES | IC50 [1] | inhibition [2] | inhibition [3] | Ki [4] | Ki [5] | Ki [6] |
| --- | --- | --- | --- | --- | --- | --- |
| CN1[C@@H]2CC[C@H]1C[C@@H](OC(c1ccccc1)c1ccc(C(F)(F)F)cc1)C2 (stereo partly drawn) | 2.15 µM | 34.6% | 49.1% | – | – | – |
| CN1C2CCC1CC(OC(c1ccccc1)c1ccc(Cl)cc1)C2 (stereo in doubt; 10) [listing 1 of 2 here] | – | 27.9% | 37.2% | – | – | – |
| CN1[C@@H]2CC[C@H]1C[C@@H](OC(c1ccccc1)c1ccc(Br)cc1)C2 (stereo partly drawn) | 0.029 µM | 37% | 39% | – | – | – |
| CN1C2CCC1CC(OC(c1ccccc1)c1ccc(Cl)cc1)C2 (stereo in doubt; 7a) [listing 1 of 2 here] | 0.115 µM | – | – | 0.03 µM | 0.0366 µM | 0.0036 µM |
| CN1[C@@H]2CC[C@H]1C[C@@H](OC(c1ccc(Br)cc1)c1ccc(Br)cc1)C2 | 0.034 µM | 41.1% | 41% | – | – | 0.0708 µM |
| COc1ccc(C(O[C@H]2C[C@H]3CC[C@@H](C2)N3C)c2ccc(OC)cc2)cc1 | 2.88 µM | 34% | 31% | 2 µM | – | – |
| CN1C2CCC1CC(OC(c1ccccc1)c1ccc(Cl)cc1)C2 (stereo in doubt; 10) [listing 2 of 2 here] | 3.52 µM | – | – | – | 0.0874 µM | 0.0041 µM |
| CN1C2CCC1CC(OC(c1ccccc1)c1ccc(Cl)cc1)C2 (stereo in doubt; 7a) [listing 2 of 2 here] | – | 32% | 34% | – | – | – |
| CN1C2CCC1CC(OC(c1ccc(F)cc1)c1ccc(F)cc1)C2 (stereo not drawn) | – | 30% | 62% | – | – | – |
| CN1[C@@H]2CC[C@H]1C[C@@H](OC(c1ccccc1)c1ccc(C#N)cc1)C2 (stereo partly drawn) | 0.222 µM | 16% | 40% | – | – | – |
| CN1[C@@H]2CC[C@H]1C[C@@H](OC(c1ccccc1)c1ccc(Cl)c(Cl)c1)C2 (stereo partly drawn) | 0.047 µM | 56.5% | 66.2% | 0.0211 µM | – | – |
| CN1[C@@H]2CC[C@H]1C[C@@H](OC(c1ccc(F)cc1)c1ccc(Cl)c(Cl)c1)C2 (stereo partly drawn) | 0.024 µM | > 57.8% | 80.3% | – | – | – |
| CN1[C@@H]2CC[C@H]1C[C@@H](OC(c1ccccc1)c1ccc(C(C)(C)C)cc1)C2 (stereo partly drawn) | 4.46 µM | 37.6% | 24.7% | – | – | – |
| Cc1ccc(C(O[C@H]2C[C@H]3CC[C@@H](C2)N3C)c2ccccc2)cc1 (stereo partly drawn) | 0.512 µM | 31.8% | 35.4% | – | – | – |
| Cc1ccc(C(O[C@H]2C[C@H]3CC[C@@H](C2)N3C)c2ccc(C)cc2)cc1 | 2.54 µM | 35.1% | 35.5% | – | – | – |
| CN1[C@@H]2CC[C@H]1C[C@@H](OC(c1ccccc1)c1ccc(O)cc1)C2 (stereo partly drawn) | 0.677 µM | 27.3% | 23.3% | – | – | – |
| CN1[C@@H]2CC[C@H]1C[C@@H](OC(c1ccccc1)c1ccc([N+](=O)[O-])cc1)C2 (stereo partly drawn) | 0.219 µM | 29% | 54% | – | – | – |
| CN1[C@@H]2CC[C@H]1C[C@@H](OC(c1ccccc1)c1ccc(F)cc1)C2 (stereo partly drawn) | – | 37.9% | 35.2% | – | – | – |
| CN1[C@@H]2CC[C@H]1C[C@@H](OC(c1ccc(Cl)cc1)c1ccc(Cl)cc1)C2 | – | > 43% | 54% | – | – | – |
| CCc1ccc(C(O[C@H]2C[C@H]3CC[C@@H](C2)N3C)c2ccccc2)cc1 (stereo partly drawn) | 0.984 µM | 32.7% | 42.7% | – | – | – |
| COc1ccc(C(O[C@H]2C[C@H]3CC[C@@H](C2)N3C)c2ccccc2)cc1 (stereo partly drawn) | 0.468 µM | 30.9% | 30.5% | 0.0784 µM | – | – |
